Assay results: ChEMBL document CHEMBL4270548, “Discovery of a potent glucokinase activator with a favorable liver and pancreas distribution pattern for the treatment of type 2 diabetes mellitus” (Eur J Med Chem, 2018)

How the values were obtained:
Mus musculus [1] = experiment: Toxicity in ob/ob mouse assessed as effect on hepatic tryglyceride level at 10 to 30 mg/kg, po bid administered for 28 days measured up to post last dose; type: organism-based; conditions: in vivo, 672 h
Procedure, shortened: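 Male ob/ob mice (9 weeks) dosed orally twice daily for 4 weeks, vehicle 0.5% MC. Plasma glucose measured by portable glucometer at 2 and 4 weeks. Liver TG assessed at the end of treatment. Mean ± SEM (n = 10), Dunnett's test versus vehicle.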

[2] = Cmax in ICR mouse at 10 mg/kg, po administered as single dose by LC/MS/MS analysis; type: ADME, organism-based; set-up: dose 10 mg/kg, route oral; conditions: in vivo
Procedure, shortened: (§1)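 Male ICR mice (8 weeks) fasted overnight and fed 7 h post-dose. Dosing was either a single IV dose of 2 mg/kg in saline or a single oral dose of 10 mg/kg in 0.5 w/v% MC. Orbital plexus blood was taken under anesthesia at serial times to 24 h. Plasma was extracted with acetonitrile/methanol plus internal standard and quantified by LC/MS/MS.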

[3] = Terminal half life in ICR mouse at 10 mg/kg, po administered as single dose by LC/MS/MS analysis; type: ADME, organism-based; conditions: in vivo, read-out: beta t1/2 (converted); procedure, shortened: as §1
[4] = Ratio of AUC (0 to 1.5 hrs) in C57BL/6J mouse liver to pancreas at 100 mg/kg, po administered as single dose by LC/MS/MS analysis; type: ADME, organism-based; conditions: in vivo
Procedure, shortened: (§2)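 Overnight-fasted male C57BL/6J mice (8 weeks) given a single oral dose (10, 30 or 100 mg/kg) in 0.1 w/v% Tween80 / 0.5 w/v% MC. Plasma taken via postcaval vein, liver and pancreas dissected and homogenized at 0.5, 1 and 1.5 h. LC/MS/MS with internal standard after acetonitrile/methanol extraction. AUC0-1.5h by trapezoidal rule, mean ± SD (n = 3). Kp = AUCtissue/AUCplasma. L/P = AUCliver/AUCpancreas.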

[5] = AUC (0 to 1.5 hrs) in C57BL/6J mouse plasma at 30 mg/kg, po administered as single dose by LC/MS/MS analysis; type: ADME, organism-based; set-up: dose 30 mg/kg, time < 1.5 hr, route oral
[6] = Ratio of AUC (0 to 1.5 hrs) in C57BL/6J mouse pancreas to plasma at 10 mg/kg, po administered as single dose by LC/MS/MS analysis; type: ADME, organism-based; conditions: pancreas and plasma, read-out: Ratio AUC
[7] = Ratio of AUC (0 to 1.5 hrs) in C57BL/6J mouse pancreas to plasma at 100 mg/kg, po administered as single dose by LC/MS/MS analysis; type: ADME, organism-based; conditions: pancreas and plasma, read-out: Ratio AUC; procedure, shortened: as §2
[8] = Ratio of AUC (0 to 1.5 hrs) in C57BL/6J mouse liver to plasma at 30 mg/kg, po administered as single dose by LC/MS/MS analysis; type: ADME, organism-based; conditions: liver and plasma, read-out: Ratio AUC
[9] = Primary phase half life in ICR mouse at 2 mg/kg, iv administered as single dose by LC/MS/MS analysis; type: ADME, organism-based; conditions: in vivo, read-out: alphat1/2 (converted); procedure, shortened: as §1
[10] = Volume of distribution at steady state in ICR mouse at 2 mg/kg, iv administered as single dose by LC/MS/MS analysis; type: ADME, organism-based; conditions: in vivo, read-out: Vdss; procedure, shortened: as §1
[11] = Clearance in ICR mouse plasma at 2 mg/kg, iv administered as single dose by LC/MS/MS analysis; type: ADME, organism-based; procedure, shortened: as §1
[12] = AUC (0 to 1.5 hrs) in C57BL/6J mouse liver at 10 mg/kg, po administered as single dose by LC/MS/MS analysis; type: ADME, organism-based; set-up: time < 1.5 hr, dose 10 mg/kg, route oral; conditions: in vivo
[13] = Ratio of AUC (0 to 1.5 hrs) in C57BL/6J mouse liver to pancreas at 30 mg/kg, po administered as single dose by LC/MS/MS analysis; type: ADME, organism-based; conditions: in vivo
[14] = Ratio of AUC (0 to 1.5 hrs) in C57BL/6J mouse liver to pancreas at 10 mg/kg, po administered as single dose by LC/MS/MS analysis; type: ADME, organism-based; conditions: in vivo
[15] = Ratio of AUC (0 to 1.5 hrs) in C57BL/6J mouse pancreas to plasma at 30 mg/kg, po administered as single dose by LC/MS/MS analysis; type: ADME, organism-based; conditions: pancreas and plasma, read-out: Ratio AUC
[16] = Cytotoxicity against CHOK1 cells assessed as reduction in cell viability after 24 hrs by WST1 assay; type: cell-based, Cricetulus griseus; conditions: chinese hamster, CHO-K1 cells
Procedure, shortened: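 CHO-K1 cells plated at 6000/well in Ham's F12K with 2% FBS and 1 mM L-glutamine plus antibiotics, incubated overnight at 37 °C, 5% CO2. Exposed 24 h to compound at 1–100 µM final, with 1% DMSO vehicle and benzbromarone positive control. Viability read by WST-1.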

[17] = AUC (0 to 1.5 hrs) in C57BL/6J mouse liver at 100 mg/kg, po administered as single dose by LC/MS/MS analysis; type: ADME, organism-based; set-up: time < 1.5 hr, dose 100 mg/kg, route oral; conditions: in vivo; procedure, shortened: as §2
[18] = Ratio of AUC (0 to 1.5 hrs) in C57BL/6J mouse liver to plasma at 100 mg/kg, po administered as single dose by LC/MS/MS analysis; type: ADME, organism-based; conditions: liver and plasma, read-out: Ratio AUC; procedure, shortened: as §2
[19] = Ratio of AUC (0 to 1.5 hrs) in C57BL/6J mouse liver to plasma at 10 mg/kg, po administered as single dose by LC/MS/MS analysis; type: ADME, organism-based; conditions: liver and plasma, read-out: Ratio AUC
[20] = AUC (0 to infinity) in ICR mouse at 10 mg/kg, po administered as single dose by LC/MS/MS analysis; type: ADME, organism-based; set-up: dose 10 mg/kg, route oral, time infinity; conditions: in vivo; procedure, shortened: as §1
[21] = AUC (0 to 1.5 hrs) in C57BL/6J mouse liver at 30 mg/kg, po administered as single dose by LC/MS/MS analysis; type: ADME, organism-based; set-up: dose 30 mg/kg, time < 1.5 hr, route oral; conditions: in vivo
[22] = Terminal half life in ICR mouse at 2 mg/kg, iv administered as single dose by LC/MS/MS analysis; type: ADME, organism-based; conditions: in vivo, read-out: beta t1/2 (converted); procedure, shortened: as §1
[23] = target: Voltage-gated inwardly rectifying potassium channel KCNH2 (Homo sapiens, UniProt Q12809); experiment: Inhibition of human ERG expressed in HEK293 cells at -80 holding potential by whole patch clamp assay; type: cell-based
Procedure, shortened: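 Whole-cell patch clamp on HEK293 stably expressing hERG, perfused at 26.0 ± 2.0 °C. Holding potential −80 mV. Steps to −40 to +20 mV for 1.5 s, then −50 mV for 1.5 s, repeated every 15 s. Concentrations 3–300 µM, 0.1% DMSO vehicle, E-4031 positive control.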

[24] = Cytotoxicity against rat primary hepatocytes assessed as reduction in cell viability after 24 hrs by AlamarBlue assay; type: cell-based, Hepatocyte
Procedure, shortened: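 Hepatocytes isolated from male SD rats (7 weeks) by two-step collagenase perfusion. Seeded at 2–3×10^4/well on collagen in modified WE medium with 10% FBS, dexamethasone and insulin, switched to serum-free medium at 4 h. At 20–24 h exposed 24 h to 1–100 µM final, 1% DMSO vehicle. Viability read by alamarBlue.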

[25] = Oral bioavailability in ICR mouse at 10 mg/kg administered as single dose by LC/MS/MS analysis; type: ADME, organism-based; conditions: in vivo; procedure, shortened: as §1
[26] = Tmax in ICR mouse at 10 mg/kg, po administered as single dose by LC/MS/MS analysis; type: ADME, organism-based; conditions: in vivo; procedure, shortened: as §1
[27] = AUC (0 to 1.5 hrs) in C57BL/6J mouse pancreas at 100 mg/kg, po administered as single dose by LC/MS/MS analysis; type: ADME, organism-based; set-up: time < 1.5 hr, dose 100 mg/kg, route oral; conditions: in vivo; procedure, shortened: as §2
[28] = AUC (0 to 1.5 hrs) in C57BL/6J mouse plasma at 100 mg/kg, po administered as single dose by LC/MS/MS analysis; type: ADME, organism-based; set-up: time < 1.5 hr, dose 100 mg/kg, route oral; procedure, shortened: as §2
[29] = AUC (0 to 1.5 hrs) in C57BL/6J mouse pancreas at 30 mg/kg, po administered as single dose by LC/MS/MS analysis; type: ADME, organism-based; set-up: time < 1.5 hr, dose 30 mg/kg, route oral; conditions: in vivo
[30] = AUC (0 to infinity) in ICR mouse at 2 mg/kg, iv administered as single dose by LC/MS/MS analysis; type: ADME, organism-based; set-up: dose 2 mg/kg, route intravenous, time infinity; conditions: in vivo; procedure, shortened: as §1
Mus musculus [31] = experiment: Toxicity in C57BL/6J mouse assessed as hypoglycemia at <100 mg/kg, po measured up to 300 mins by glucometric method; type: organism-based; conditions: in vivo, 5 h
Procedure, shortened: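 Male C57BL/6J mice (8 weeks) fasted 2 h and dosed orally at time 0 (n = 8/group). Tail vein glucose measured by glucometer at 0, 60, 120, 180, 240 and 300 min. Hypoglycemia defined as plasma glucose < 60 mg/dL. Mean ± SEM, Dunnett's test.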

[32] = AUC (0 to 1.5 hrs) in C57BL/6J mouse pancreas at 10 mg/kg, po administered as single dose by LC/MS/MS analysis; type: ADME, organism-based; set-up: dose 10 mg/kg, time < 1.5 hr, route oral; conditions: in vivo
[33] = AUC (0 to 1.5 hrs) in C57BL/6J mouse plasma at 10 mg/kg, po administered as single dose by LC/MS/MS analysis; type: ADME, organism-based; set-up: time < 1.5 hr, dose 10 mg/kg, route oral

Voltage-gated inwardly rectifying potassium channel KCNH2, sequence (Q12809 whole entry, the tested form may be a part): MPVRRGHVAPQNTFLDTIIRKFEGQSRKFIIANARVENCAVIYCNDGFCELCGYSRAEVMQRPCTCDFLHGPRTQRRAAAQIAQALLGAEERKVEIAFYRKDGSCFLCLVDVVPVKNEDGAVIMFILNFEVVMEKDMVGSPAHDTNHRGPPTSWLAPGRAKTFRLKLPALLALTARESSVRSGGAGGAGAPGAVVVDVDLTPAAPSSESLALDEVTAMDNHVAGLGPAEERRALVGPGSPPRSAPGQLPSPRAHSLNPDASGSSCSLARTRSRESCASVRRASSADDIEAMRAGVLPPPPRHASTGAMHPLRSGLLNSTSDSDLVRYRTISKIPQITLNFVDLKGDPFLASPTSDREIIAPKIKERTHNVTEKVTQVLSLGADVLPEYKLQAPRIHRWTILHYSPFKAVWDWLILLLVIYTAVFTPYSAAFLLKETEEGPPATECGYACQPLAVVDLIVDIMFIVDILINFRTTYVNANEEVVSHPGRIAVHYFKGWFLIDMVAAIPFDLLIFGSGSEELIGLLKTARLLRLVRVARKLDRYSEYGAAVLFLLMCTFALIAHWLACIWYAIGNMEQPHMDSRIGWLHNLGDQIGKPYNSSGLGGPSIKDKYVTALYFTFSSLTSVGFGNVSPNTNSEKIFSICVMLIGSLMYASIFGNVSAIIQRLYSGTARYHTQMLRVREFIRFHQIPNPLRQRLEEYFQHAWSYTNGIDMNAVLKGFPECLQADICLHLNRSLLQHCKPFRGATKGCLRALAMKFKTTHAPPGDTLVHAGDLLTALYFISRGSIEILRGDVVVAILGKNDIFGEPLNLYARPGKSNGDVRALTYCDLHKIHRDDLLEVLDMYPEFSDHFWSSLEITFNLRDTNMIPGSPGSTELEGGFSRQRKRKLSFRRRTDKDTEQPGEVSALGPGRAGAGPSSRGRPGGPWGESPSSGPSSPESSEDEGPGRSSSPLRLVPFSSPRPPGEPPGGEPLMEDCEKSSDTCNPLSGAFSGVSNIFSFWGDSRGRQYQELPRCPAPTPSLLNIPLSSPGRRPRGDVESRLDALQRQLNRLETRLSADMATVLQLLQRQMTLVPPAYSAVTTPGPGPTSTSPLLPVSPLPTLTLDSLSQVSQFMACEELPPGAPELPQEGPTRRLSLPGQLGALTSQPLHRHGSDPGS

In the case of `CCN(CC(=O)O)CC(=O)N1CCC[C@H]1c1cc(C(=O)Nc2ncc(F)s2)c(C)s1`, the Activity (Mus musculus [1]) is reported as “Non-Toxic”, the Cmax [2] is reported as 3020 ng/mL and the half-life [3] is reported as 2 h. For the same compound, the “Ratio AUC” value [4] was 14, the AUC(0-t) at 1.5 h [5] was 17700 ng·h/mL and the Kp [6] was 0.064. It also gave a Kp [7] of 0.12, a Kp [8] of 1.6 and a half-life [9] of 0.47 h. For the same compound, the Vd [10] was 0.31 L/kg, the clearance [11] was 3.88 mL/min/kg and the AUC [12] was 8910 ng·h/g. For the same compound, the “Ratio AUC” value [13] was 22.5, the “Ratio AUC” value [14] was 20.6 and the Kp [15] was 0.081. The CC50 at 24 h [16] was > 100 µM, the AUC [17] was 148000 ng·h/g and the Kp [18] was 1.7. For the same compound, the Kp [19] was 1.3, the AUC(0-inf) [20] was 8600 ng·h/mL and the AUC [21] was 32300 ng·h/g. The half-life [22] was 1.6 h, the IC50 [23] was > 300 µM and the CC50 at 24 h [24] was > 100 µM. For the same compound, the bioavailability [25] was 20%, the Tmax [26] was 0.25 h and the AUC [27] was 10500 ng·h/g. For the same compound, the AUC(0-t) at 1.5 h [28] was 86900 ng·h/mL, the AUC [29] was 1430 ng·h/g and the AUC(0-inf) [30] was 8580 ng·h/mL. For the same compound, the Activity (Mus musculus [31]) was “Non-Toxic”, the AUC [32] was 433 ng·h/g and the AUC(0-t) at 1.5 h [33] was 6750 ng·h/mL.
